Test results from article PMC4828974 (Cancer research, 2015).

Assays:
[1] = system: WASF3 phosphorylation in MDA-MB-231 cells; conditions: inactivation of HSP90; cited from earlier work
[2] = system: KISS1; experiment: KISS1 levels by western blot; assay type: cell-based; conditions: MDA-MB-231 cells, compared with scrambled peptides
[3] = molecular target: WASF3-CYFIP1 complex (Homo sapiens, UniProt Q7L576); experiment: Immunoprecipitation of WASF3, western blot for CYFIP1; assay type: cell-based; conditions: MDA-MB-231 cells treated with peptide, IP of WASF3
[4] = molecular target: CYFIP1 (Homo sapiens, UniProt Q7L576); experiment: Avidin-biotin pull down with biotinylated stapled peptides, western blot; assay type: binding; conditions: 2.5 µM versus 10 µM biotinylated peptide, MDA-MB-231 cells
Outline: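 MDA-MB-231 cells exposed to biotin-labelled stapled test peptides at 2.5 or 10 µM, with biotinylated scrambled peptides as controls. Lysates incubated overnight at 4 °C with immobilised avidin resin. Pulled-down material resolved by SDS-PAGE and western blotted for CYFIP1.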

[5] = system: breast and prostate cell lines; experiment: Scratch wound; assay type: cell-based; conditions: scratch wound assay, compared with DMSO and scrambled peptide
[6] = system: breast or prostate cancer cells; experiment: MTS cell proliferation assay; assay type: cell-based; conditions: 10 µM, over 24 hours
[7] = system: WASF3; experiment: WASF3 protein levels by western blot; assay type: cell-based; conditions: MDA-MB-231 cells cultured in serum
[8] = molecular target: Rac1/2 binding to the WASF3 complex (Homo sapiens, UniProt Q7L576); experiment: IP with WASF3 antibodies, western blot for Rac1/Rac2; assay type: cell-based; conditions: MDA-MB-231 cells
Outline: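 MDA-MB-231 cells were left untreated or treated with stapled test peptides or a scrambled control peptide. Lysates were immunoprecipitated with anti-WASF3 antibody, and the immunocomplex was western blotted for Rac1 and Rac2.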

[9] = system: breast and prostate cancer cells; experiment: Transwell invasion assay; assay type: cell-based; conditions: for reduction of invasion potential: Transwell, 24 hours, 10 µM, compared with SCR peptides or DMSO; for dose dependence of suppression of cell invasion: high dose 10 µM versus low dose 2.5 µM
[10] = system: WASF3 phosphorylation in MDA-MB-231 cells; experiment: WASF3 phosphorylation status; assay type: cell-based; conditions: for WASF3 phosphorylation levels: MDA-MB-231 cells in serum
Outline: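 MDA-MB-231 cells were treated with stapled peptides, the scrambled control peptide, or the HSP90 inhibitor 17-AAG for comparison. WASF3 was immunoprecipitated, with IgG IP as the negative control. Immunoblots were probed with the PY20 antibody for phosphorylation and with WASF3 antibody for total protein.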

[11] = system: CYFIP1; experiment: CYFIP1 protein levels by western blot; assay type: cell-based; conditions: 24 hours treatment

Sequence of Rac1/2 binding to the WASF3 complex (Q7L576 whole entry): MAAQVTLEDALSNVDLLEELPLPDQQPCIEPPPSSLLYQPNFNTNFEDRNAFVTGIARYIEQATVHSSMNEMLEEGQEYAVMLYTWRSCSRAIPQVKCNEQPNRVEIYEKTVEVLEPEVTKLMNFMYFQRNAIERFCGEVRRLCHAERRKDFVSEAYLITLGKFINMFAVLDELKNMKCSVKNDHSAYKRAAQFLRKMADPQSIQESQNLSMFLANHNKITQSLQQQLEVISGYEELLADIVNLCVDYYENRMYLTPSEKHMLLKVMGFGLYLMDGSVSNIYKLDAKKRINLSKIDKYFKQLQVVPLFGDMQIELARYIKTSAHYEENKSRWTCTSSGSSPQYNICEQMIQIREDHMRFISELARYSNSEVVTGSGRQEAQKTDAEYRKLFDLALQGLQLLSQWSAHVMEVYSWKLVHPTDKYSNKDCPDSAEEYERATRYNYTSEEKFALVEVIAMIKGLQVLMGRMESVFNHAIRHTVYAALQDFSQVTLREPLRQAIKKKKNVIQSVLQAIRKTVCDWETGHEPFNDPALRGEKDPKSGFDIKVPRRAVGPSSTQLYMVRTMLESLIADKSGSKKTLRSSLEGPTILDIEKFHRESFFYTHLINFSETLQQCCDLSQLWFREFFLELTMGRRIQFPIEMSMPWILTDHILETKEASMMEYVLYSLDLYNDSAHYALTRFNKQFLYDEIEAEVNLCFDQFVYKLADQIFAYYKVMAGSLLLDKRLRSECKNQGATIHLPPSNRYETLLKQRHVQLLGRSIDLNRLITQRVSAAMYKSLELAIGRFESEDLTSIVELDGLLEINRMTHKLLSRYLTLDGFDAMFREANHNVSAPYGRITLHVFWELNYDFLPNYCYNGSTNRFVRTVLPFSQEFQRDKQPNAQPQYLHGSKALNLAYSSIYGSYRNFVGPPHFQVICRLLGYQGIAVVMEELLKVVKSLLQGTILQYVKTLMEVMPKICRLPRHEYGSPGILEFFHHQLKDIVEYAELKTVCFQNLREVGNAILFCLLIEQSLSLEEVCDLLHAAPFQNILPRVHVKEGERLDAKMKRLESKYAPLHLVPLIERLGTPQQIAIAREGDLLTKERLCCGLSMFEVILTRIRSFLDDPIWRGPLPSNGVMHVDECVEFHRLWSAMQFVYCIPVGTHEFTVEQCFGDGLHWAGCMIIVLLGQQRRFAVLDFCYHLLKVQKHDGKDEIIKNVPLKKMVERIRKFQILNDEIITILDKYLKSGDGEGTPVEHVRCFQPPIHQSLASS
Sequence of Rac1/2 binding to the WASF3 complex (Q9Y2A7 whole entry partner): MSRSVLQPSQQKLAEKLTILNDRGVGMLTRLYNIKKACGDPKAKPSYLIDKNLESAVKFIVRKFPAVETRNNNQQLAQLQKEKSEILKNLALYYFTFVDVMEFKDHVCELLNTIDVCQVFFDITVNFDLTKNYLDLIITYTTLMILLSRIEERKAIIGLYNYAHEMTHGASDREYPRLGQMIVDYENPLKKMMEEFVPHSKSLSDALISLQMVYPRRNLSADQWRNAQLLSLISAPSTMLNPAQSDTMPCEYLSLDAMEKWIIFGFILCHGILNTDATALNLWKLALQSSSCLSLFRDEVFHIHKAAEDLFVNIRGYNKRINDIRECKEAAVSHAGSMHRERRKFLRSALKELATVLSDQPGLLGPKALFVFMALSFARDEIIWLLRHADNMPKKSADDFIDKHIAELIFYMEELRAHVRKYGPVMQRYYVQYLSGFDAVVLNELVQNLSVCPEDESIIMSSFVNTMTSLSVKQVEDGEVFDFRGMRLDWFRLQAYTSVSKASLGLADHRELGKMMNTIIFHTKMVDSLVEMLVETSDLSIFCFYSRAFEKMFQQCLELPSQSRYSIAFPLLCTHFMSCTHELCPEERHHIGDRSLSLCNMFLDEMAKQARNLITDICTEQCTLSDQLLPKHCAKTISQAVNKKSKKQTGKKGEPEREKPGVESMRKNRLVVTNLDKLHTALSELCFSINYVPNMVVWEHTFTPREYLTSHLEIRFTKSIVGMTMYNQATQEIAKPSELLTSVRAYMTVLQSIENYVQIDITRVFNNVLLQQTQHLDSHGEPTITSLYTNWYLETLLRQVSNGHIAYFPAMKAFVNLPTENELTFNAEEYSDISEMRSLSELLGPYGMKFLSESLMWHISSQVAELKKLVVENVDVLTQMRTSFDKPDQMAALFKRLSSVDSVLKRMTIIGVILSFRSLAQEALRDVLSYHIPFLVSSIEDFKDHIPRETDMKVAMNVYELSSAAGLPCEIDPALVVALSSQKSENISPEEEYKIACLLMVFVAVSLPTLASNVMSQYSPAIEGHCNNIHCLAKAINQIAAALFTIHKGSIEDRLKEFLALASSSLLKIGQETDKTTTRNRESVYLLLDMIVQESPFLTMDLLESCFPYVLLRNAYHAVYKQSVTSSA
Sequence of WASF3-CYFIP1 complex (Q7L576 whole entry): as the sequence (Q7L576 whole entry) above
Sequence of WASF3-CYFIP1 complex (Q9Y2A7 whole entry partner): as the sequence (Q9Y2A7 whole entry partner) above
Sequence of CYFIP1 (Homo sapiens, UniProt Q7L576) (Q7L576 whole entry): as the sequence (Q7L576 whole entry) above

| Compound | WASF3 phosphoactivation [1] | KISS1 levels [2] | CYFIP1 in the WASF3 immunocomplex [3] | concentration dependence of CYFIP1 pull down [4] | migration potential / cell motility [5] | cell proliferation [6] | WASF3 protein levels [7] | Rac2 in the WASF3 IP [8] | reduction of invasion potential [9] | dose dependence of suppression of cell invasion [9] | suppression of WASF3 phosphorylation compared with 17-AAG ([10]; MDA-MB-231 cells) | WASF3 phosphorylation levels [10] | intracellular levels of WASF3 or CYFIP1 [11] |
| --- | --- | --- | --- | --- | --- | --- | --- | --- | --- | --- | --- | --- | --- |
| C=CCNC1=C2C[C@@H](C)C[C@H](OC)[C@H](O)[C@@H](C)/C=C(\C)[C@H](OC(N)=O)[C@@H](OC)/C=C\C=C(/C)C(=O)NC(=CC1=O)C2=O [17-AAG] | reduced WASF3 phosphoactivation |  |  |  |  |  |  |  |  |  |  |  |  |
| LEK*TNS*LAKIIRQL (sidechain bridge or staple) [WAHM1] |  | increased KISS1 levels | not present in the immunocomplex | concentration-dependent | significant reduction in cell motility | no significant difference in cell proliferation | without a reduction in WASF3 protein levels | could not be detected | 50–75% | dose-dependent effect | more efficient than the 17-AAG HSP90 inhibitor | dramatic decrease in WASF3 phosphorylation levels | did not affect intracellular levels of either WASF3 or CYFIP1 |
| LEKKTN*TLA*IIRQL (sidechain bridge or staple) [WAHM2] |  | increased KISS1 levels | not present in the immunocomplex | concentration-dependent | significant reduction in cell motility | no significant difference in cell proliferation | without a reduction in WASF3 protein levels |  | 50–75% | dose-dependent effect |  | dramatic decrease in WASF3 phosphorylation levels | did not affect intracellular levels of either WASF3 or CYFIP1 |
| SRA*LLI*TKIQNELK (sidechain bridge or staple) [SCR1] |  |  |  |  |  |  |  | present |  |  |  |  |  |
